# Most compounds without a hit are left out; they make up all but 1.9% or so of the library.
# NadD block – blocks S. aureus nicotinate mononucleotide adenylyltransferase | purified NadD enzyme, colorimetric absorbance read-out | 0.78% of 360,000 active | inhibition, % at 20 µM; in the data active = inhibition above about 26%
# ABHD5 PLIN5 PPI – blocks binding of human ABHD5 to perilipin-5; Q00G26+Q8WTS1; Split G. princeps luciferase complementation, luminescence, 4 h; inhibition, % at 4 µM; 0.78% of 360,000 active; AID 602281;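 active = inhibition above the mean inhibition across every tested compound plus 3 SD, cut at about 22% in these data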;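 also: 0% = DMSO only wells and the 100% control is not disclosed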
# Target sequence (Q00G26 whole entry, looked up): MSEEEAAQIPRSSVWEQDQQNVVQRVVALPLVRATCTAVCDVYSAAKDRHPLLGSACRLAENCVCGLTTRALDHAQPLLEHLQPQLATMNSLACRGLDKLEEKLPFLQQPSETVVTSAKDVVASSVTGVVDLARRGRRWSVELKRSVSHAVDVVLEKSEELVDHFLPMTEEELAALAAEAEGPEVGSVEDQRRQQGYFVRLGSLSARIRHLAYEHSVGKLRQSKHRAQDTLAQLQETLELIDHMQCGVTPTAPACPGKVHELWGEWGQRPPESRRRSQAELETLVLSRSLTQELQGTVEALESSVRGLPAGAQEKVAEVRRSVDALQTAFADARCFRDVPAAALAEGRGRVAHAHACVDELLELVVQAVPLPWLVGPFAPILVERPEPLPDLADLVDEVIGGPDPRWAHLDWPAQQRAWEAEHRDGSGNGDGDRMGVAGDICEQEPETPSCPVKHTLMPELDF
# Target sequence (Q8WTS1 whole entry, looked up): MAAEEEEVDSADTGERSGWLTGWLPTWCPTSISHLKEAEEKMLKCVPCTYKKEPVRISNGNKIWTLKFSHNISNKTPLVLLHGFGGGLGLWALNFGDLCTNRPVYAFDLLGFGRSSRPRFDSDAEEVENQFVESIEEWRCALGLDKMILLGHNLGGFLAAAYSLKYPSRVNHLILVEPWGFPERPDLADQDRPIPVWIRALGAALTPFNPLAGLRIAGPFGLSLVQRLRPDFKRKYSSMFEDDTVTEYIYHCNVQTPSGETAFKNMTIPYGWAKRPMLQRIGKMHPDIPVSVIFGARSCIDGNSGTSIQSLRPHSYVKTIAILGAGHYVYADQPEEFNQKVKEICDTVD
# Xi reactivation – X-chromosome reactivation activator; 0.055% of 360,000 active; AID 743238; activation, % at 7.58 µM; XiGFP mouse fibroblasts, % GFP-positive cells imaging, 3 d; cells co-treated with 5-aza-dC sensitizer; scaled so ellipticine positive control = 100%;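 active = mean normalized replicate activation at least 10% and every replicate at or above 10%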;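 also: 0% = median of on-plate neutral control wells and 100% = ellipticine 6 µM median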
#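 System: XiGFP fibroblasts, SV40-immortalized. Medium: DMEM plus 5-aza-dC sensitizer. Doses: single point. Timing: 3 d treatment, 15 min room-temperature fixation. Control set: ellipticine 6 µM.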
# Rpn11 block – blocks the human proteasome subunit Rpn11; O00487; human 26S proteasome, Ub4-pepOG fluorescence polarization; 20S core pre-blocked with epoxomicin; inhibition, % at 20 µM; 0.59% of 360,000 active; AID 588493;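 active = inhibition at 20 µM, scaled to each plate's controls, above about 33%, limit read from the data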
# Rin1-Abl PPI inh – human Rin1-Abl interaction inhibition. P00519+Q13671. TR-FRET Rin1/Abl binding, biochemical. inhibition, % at 7.35 µM. 0.4% of 360,000 active. AID 588664; in the data active = inhibition above about 5%, passing the limit was not always enough
# ABHD5-PLIN5 conf – confirmation of human ABHD5-PLIN5 interaction inhibitors; 67% of 2,200 active; shares compounds with ABHD5 PLIN5 PPI; biochemical ABHD5-PLIN5 interaction, luminescence; inhibition, % at 4 µM; in the data active = inhibition above about 23%;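 also: 0% = DMSO vehicle wells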
# HNF4 split-luc – counter-screen for ABHD5-PLIN5 inhibitors: HNF4 split-luciferase; shares compounds with ABHD5 PLIN5 PPI; HNF4 dimerization, luminescence, biochemical; inhibition, % at 4 µM; 77% of 2,200 active;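 active = mean inhibition across replicate wells exceeding the computed hit threshold, cut at about 13% in these data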;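 also: light from luciferase halves that rejoin when HNF4 fusion proteins dimerize; 0% = DMSO only wells and the 100% control is not given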
# * marks the source's active call; other numbers are inactive results; x = no result given.
SMILES,NadD block,ABHD5 PLIN5 PPI,Xi reactivation,Rpn11 block,Rin1-Abl PPI inh,ABHD5-PLIN5 conf,HNF4 split-luc
C[C@H](CO)N1C[C@H](C)[C@H](CN(C)S(C)(=O)=O)Oc2c(NC(=O)c3cnccn3)cccc2C1=O,x,x,0.0,x,x,x,x
Cn1c(=O)c2[nH]c(N=NNc3ccccc3F)nc2n(C)c1=O,-4.7,23.9*,0.2,7.8,-1.3,9.1,13.6*
COc1ccccc1NC(=O)N[C@H]1CC[C@@H](CCNC(=O)Cc2ccccn2)O[C@@H]1CO,x,x,-0.5,x,x,x,x
O=C(c1ccco1)N1CCN(S(=O)(=O)c2ccc(Oc3ccccc3)cc2)CC1,3.4,49.6*,x,-19.3,-0.2,8.3,17.6*
Cc1ccc(-c2nc3cc(C)c(Br)c(C)n3c2Cc2cccc(Cl)c2)cc1,6.6,-6.5,x,x,x,x,x
O=C1CC(c2ccccc2)CC(=O)C1Sc1ccc(Cl)cc1 (stereo unspecified),3.3,-0.8,0.0,-7.4,-2.6,x,x
Nc1nc(Sc2c([N+](=O)[O-])cc(C(F)(F)F)cc2[N+](=O)[O-])n[nH]1,-0.2,57.9*,0.0,-0.5,-4.0,78.5*,97.8*
COCC(=O)N1CC2(C1)[C@@H](c1ccccc1)[C@@H](CO)N2Cc1ccccc1OC,x,x,0.0,x,x,x,x
CCOC(=O)c1c(-c2ccc(C)o2)csc1NC(=O)COC(=O)c1ccc(NC(N)=O)cc1,18.9,37.9*,x,29.2,1.2,21.1,44.4*
O=C(CC1(O)C(=O)Nc2ccccc21)c1ccc(-n2cccc2)cc1 (stereo unspecified),4.0,0.8,x,1.9,-0.9,x,x
C[C@H]1CN([C@@H](C)CO)S(=O)(=O)c2ccc(C3=CCCCC3)cc2O[C@H]1CN(C)C(=O)C1CCOCC1,x,x,0.0,x,x,x,x
Cc1noc(C)c1S(=O)(=O)N(C)C[C@@H]1Oc2c(NC(=O)C3CCOCC3)cccc2C(=O)N([C@@H](C)CO)C[C@@H]1C,x,x,0.0,x,x,x,x
C=CCNC(=O)/C(C#N)=C/c1cc(Br)ccc1OC,-4.6,43.1*,0.0,-6.4,1.8,56.2*,45.2*
CC(O)CNc1cc(N)c([N+](=O)[O-])cc1[N+](=O)[O-] (stereo unspecified),2.6,23.6*,0.0,3.0,-4.8,7.1,5.9
Cc1ccc(C(=O)/C=C/c2ccc(Br)cc2)o1,-8.9,52.5*,x,-1.7,-3.8,85.4*,60.8*
Cc1ccc(S(=O)(=O)N2CCCCC2)cc1NC(=O)CSc1ncnc2ccccc12,3.8,0.6,x,-4.4,-4.0,x,x
N#CC1=C(Nc2ccccc2Cl)SC2(CCCC2)NC1=O,9.1,33.0*,x,4.2,0.1,-1.7,19.2*
O=C(Nc1ccc2nc3n(c(=O)c2c1)CCCCC3)c1c(F)ccc([N+](=O)[O-])c1F,0.7,36.0*,-0.1,-3.6,0.8,60.9*,56.1*
O=C1S/C(=C\C=C\c2ccco2)C(=O)N1c1ccccc1,10.8,37.1*,0.3,-5.1,-1.5,28.2*,36.3*
Cc1oc2c(c1C(=O)c1ccc(Cl)cc1)C(=O)C(=O)c1ccccc1-2,10.5,54.7*,x,-3.1,-5.9,80.5*,34.7*
C=CCNC(=O)/C(C#N)=C/c1ccccc1Cl,6.8,6.2,0.0,2.1,-1.5,x,x
CC1C/C(=C/c2ccncc2)C(=O)/C(=C/c2ccncc2)C1 (stereo unspecified),-0.8,96.0*,-0.2,12.1,3.9,103.3*,105.6*
C[C@H](CO)N1C[C@H](C)[C@@H](CN(C)C(=O)c2ccncc2)Oc2ncc(C#CC3CC3)cc2C1=O,x,x,0.0,x,x,x,x
CCC(C)Sc1cc(-c2nc3ccccn3c2NC2CCCCC2)ccc1OC (stereo unspecified),13.1,-2.6,0.1,1.6,-2.0,x,x
O=S(=O)(NC1=NCCCCC1)c1ccc2sc(NS(=O)(=O)c3ccc4ccccc4c3)nc2c1,17.9,47.5*,0.4,19.6,-4.8,9.2,-35.0
SMILES,NadD block,ABHD5 PLIN5 PPI,Xi reactivation,Rpn11 block,Rin1-Abl PPI inh,ABHD5-PLIN5 conf,HNF4 split-luc
CCC(CC)C(=O)c1c[nH]c(C(=O)NCc2ccco2)c1,-2.7,3.0,x,1.3,-4.4,x,x
COc1ccc(NC(=O)CSc2c3c(nc4ccccc24)CCCC3)c(OC)c1,-1.7,25.4*,0.1,7.7,-6.1,29.3*,44.0*
CC(c1ccccc1)N(CCC(c1ccccc1)C1CCOC(C)(C)C1)C(=O)c1ccco1 (stereo unspecified),-7.1,1.1,-0.4,5.3,-0.9,x,x
COc1ccc2c3c([nH]c2c1)[C@H](CO)N(Cc1ccccc1)CC31CN(S(C)(=O)=O)C1,x,x,0.3,x,x,x,x
O=C(C[C@@H]1C[C@@H]2c3cc(NC(=O)NC4CCCC4)ccc3O[C@@H]2[C@H](CO)O1)NCc1cc(F)ccc1F,x,x,-0.1,x,x,x,x
CCN1CCc2nc(SCC(=O)Nc3ccc(OC)cc3)c(C#N)cc2C1,2.2,0.4,x,-5.4,2.0,x,x
C[C@H]1CN([C@@H](C)CO)S(=O)(=O)c2ccc(C3=CCCCC3)cc2O[C@H]1CN(C)CC1CC1,x,x,-0.8,x,x,x,x
O=C1C(=C(c2ccccc2)N2CCOCC2)Cc2ccccc21,-2.2,81.5*,1.2,1.4,0.1,97.5*,94.9*
C=C1C(=O)O[C@@H]2[C@H]1[C@@H](OC(=O)/C(C)=C/C)C/C(C)=C\C(=O)/C=C(\C)[C@@H]2O,2.2,42.1*,0.0,-1.3,0.2,61.9*,72.1*
CC1=NOC(=O)/C1=C\c1ccc(-c2ccccc2Br)o1,21.5,42.8*,0.4,12.4,-268.1,93.3*,95.3*
CCC(=O)N1C[C@H](C)[C@@H](OC)CN(C)C(=O)c2cc(NC(=O)CC(F)(F)F)ccc2OC[C@@H]1C,x,x,0.2,x,x,x,x
CCOC(=O)c1c(-c2ccc(C)o2)csc1NC(=O)CSc1nnc(C)s1,3.2,33.3*,x,1.8,9.4,7.5,36.9*
C#CCOCCOCCOCCNc1nc(N2CCN(C(=O)CCCCCCCCCCNC(=O)Cn3cc(CCCCCN)nn3)CC2)nc(N2CCN(C(=O)CCCCCCCCCCNC(=O)[C@H](CO)n3cc(CCCCCN)nn3)CC2)n1,13.9,37.4*,x,-8.9,5.4,10.3,-0.1
C[C@@H]1CN([C@H](C)CO)C(=O)c2cc(NC(=O)C3CCCCC3)ccc2O[C@H]1CN(C)Cc1ccccc1,x,x,0.1,x,x,x,x
CN1C(=O)c2cc(NC(=O)c3cccc(C(F)(F)F)c3)ccc2OC[C@H]2O[C@@H](CC(=O)O)CC[C@H]21,x,x,0.1,x,x,x,x
Cc1ccc(C(=O)CSc2nnc(-c3ccco3)n2Cc2ccccc2)cc1,7.6,1.8,x,5.2,-0.5,x,x
CC1C/C(=C/c2cccn2C)C(=O)/C(=C/c2cccn2C)C1 (stereo unspecified),0.7,42.0*,x,x,0.6,17.6,53.7*

# Screening results from PubChem.
